Compound activity from PubChem.
SENP7 inh = inhibitors of human SENP7 protease | hit rate 1.5% among 330,000 | AID 434973 | inhibition, % at 5 µM | recombinant SENP7, Z-RLRGG-aminoluciferin luminescence, 40 min | Q9BQF6;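 active means inhibition above about 50% at the single test dose, limit read from the data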
Target sequence (Q9BQF6 706-1050 limits assumed): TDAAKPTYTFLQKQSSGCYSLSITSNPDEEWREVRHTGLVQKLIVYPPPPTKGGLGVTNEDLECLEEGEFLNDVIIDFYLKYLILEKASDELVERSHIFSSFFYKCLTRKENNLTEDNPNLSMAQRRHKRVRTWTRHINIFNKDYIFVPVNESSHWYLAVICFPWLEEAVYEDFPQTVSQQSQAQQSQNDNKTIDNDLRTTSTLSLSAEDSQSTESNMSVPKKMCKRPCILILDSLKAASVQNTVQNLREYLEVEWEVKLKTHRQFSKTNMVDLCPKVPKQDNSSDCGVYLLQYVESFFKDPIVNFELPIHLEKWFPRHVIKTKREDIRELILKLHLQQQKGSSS
SENP8 block-1 = SENP8 (human) protease inhibition; Q96LD8; recombinant SENP8, Nedd8 substrate fluorescence; inhibition, % at 20 µM; hit rate 0.64% among 360,000; AID 602440; in the data active means inhibition mostly above about 40%, no sharp cut-off; inactive means mostly below about 27%
SENP6 inh = SENP6 protease inhibition. AID 2599. Recombinant SENP6 catalytic domain, aminoluciferin luminescence. inhibition, % at 10 µM. hit rate 1.8% among 330,000. Q9GZR1;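 active means inhibition above about 50% at the single tested dose, limit read from the data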
SENP1 FRET inh = blocks the human SENP1 SUMO protease catalytic domain; Q9P0U3; recombinant SENP1 catalytic domain, CyPet-SUMO1-YPet FRET cleavage; inhibition, % at 10 µM; hit rate 0.21% among 360,000;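 active means inhibition at least 30% at 10 µM, raw YFP signal under a set limit, fluorescence ratio 0.5 to 1.5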
Target sequence (Q9P0U3 419-644 limits assumed): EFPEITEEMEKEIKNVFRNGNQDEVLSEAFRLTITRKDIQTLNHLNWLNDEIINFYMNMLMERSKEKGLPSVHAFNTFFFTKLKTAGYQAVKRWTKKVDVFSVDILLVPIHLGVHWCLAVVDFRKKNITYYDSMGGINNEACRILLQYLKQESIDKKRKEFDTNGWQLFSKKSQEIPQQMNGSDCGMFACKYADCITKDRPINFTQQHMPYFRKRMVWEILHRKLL
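Assay system – human recombinant His6-tagged SENP1 catalytic domain enzyme · Input – SENP1 enzyme, 20 pM final · Buffer or medium – Tris pH 8 buffer plus EDTA, NaCl, BME, BSA, NP40, catalase · Schedule – 50 min reaction at room temperature · Technique – FRET read of cyan and yellow fluorescence · Control set – no-enzyme wells low, DMSO-plus-enzyme wells high control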
HSP90 refold inh = blocks HSP90-mediated luciferase refolding in reticulocyte lysate; Rabbit reticulocyte lysate, luciferase refolding luminescence, 3 h; inhibition, % at 5.6 µM; hit rate 0.91% among 290,000;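 active means inhibition above the screen-wide mean plus 3 SD, computed separately per campaign, cut at about 16% in these data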;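 further: inhibitors lower the luminescence because luciferase stays unfolded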
SENP8 block-2 = inhibitors of human SENP8 protease; purified SENP8, Z-RLRGG-aminoluciferin cleavage, luminescence; inhibition, % at 10 µM; hit rate 1.2% among 330,000; AID 2540; in the data active means inhibition above about 50%
SENP8 conf = confirmation of human SENP8 protease inhibitors | shares compounds with SENP7 inh | inhibition, % at 12.5 µM | Recombinant SENP8, Z-RLRGG-aminoluciferin luminescence, 60 min | hit rate 40% among 6,200;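 active means mean inhibition across replicates above about 50%, limit read from the data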
SENP6 confirm = human SENP6 inhibition, confirmed; hit rate 58% among 6,200; shares compounds with SENP7 inh; recombinant SENP6, Z-RLRGG-aminoluciferin luminescence; inhibition, % at 12.5 µM
SENP7 conf = human SENP7 inhibition, confirmed; recombinant SENP7, Z-RLRGG-aminoluciferin luminescence, 40 min; inhibition, % at 12.5 µM; hit rate 69% among 6,200; shares compounds with SENP7 inh; AID 488917
Casp3 SENP sel = selectivity test for SENP inhibitors: human caspase-3 inhibition; shares compounds with SENP7 inh; purified caspase-3, Z-DEVD-aminoluciferin luminescence, 60 min; inhibition, % at 12.5 µM; hit rate 60% among 6,200; AID 488918;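 active means mean inhibition above about 50%, limit read from the data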
SENP luc ctr = counter-screen for SENP inhibitors: luminescence interference | shares compounds with SENP7 inh | Pre-incubated SENP8/Z-RLRGG-aminoluciferin, luciferase luminescence interference | inhibition, % at 12.5 µM | hit rate 39% among 6,200 | AID 488919;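 active means mean inhibition above about 50% when retested at one dose, limit read from the data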
Hits are given with their value; n = inactive; x = not tested or not shown. An excerpt weighted towards active compounds, which were near 2.9% of everything screened.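 How the source made its calls, unless noted: active means mean inhibition above about 50% in the one-dose retest (limit read from the data); inactive means the rest.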

SMILES | SENP7 inh | SENP8 block-1 | SENP6 inh | SENP1 FRET inh | HSP90 refold inh | SENP8 block-2 | SENP8 conf | SENP6 confirm | SENP7 conf | Casp3 SENP sel | SENP luc ctr
OCCNC(=S)Nc1ccc(Cl)c(Cl)c1 | n | n | n | n | n | n | x | x | x | x | x
CCCOc1ccc(NC(=O)CC2Nc3ccccc3NC2=O)cc1 (stereo not given) | n | n | n | n | n | n | x | x | x | x | x
c1ccc(-c2nc3ccccc3o2)nc1 | n | n | n | n | n | n | x | x | x | x | x
Clc1ccc(OCc2nc(-c3ccccn3)no2)c(Br)c1 | 90 | n | 95 | n | n | 91 | 82 | 95 | 99 | 86 | 75
O=[N+]([O-])c1ccc2nc(-c3ccccc3)n(OCc3ccc(Cl)cc3)c2c1 | 84 | n | 86 | n | n | 66 | n | n | n | n | n
Cc1ccc(-n2nnc(-c3cccnc3Cl)n2)cc1 | 76 | n | 74 | n | n | 52 | n | 52 | n | n | n
O=C(N/N=C\c1cc(Br)cs1)c1ccncc1 | n | n | n | n | n | n | x | x | x | x | x
Cc1ccc(NC(=S)N2CCN(S(C)(=O)=O)CC2)cc1Cl | n | n | n | n | n | n | x | x | x | x | x
CN(C)c1oc(-c2cccs2)nc1C#N | n | n | n | n | n | n | x | x | x | x | x
O=C(Nc1nc2c(Cl)cccc2s1)c1ccc([N+](=O)[O-])o1 | n | n | 59.2 | n | n | n | n | n | 77.3 | n | n
CCOc1cc(C(c2c(C)[nH][nH]c2=O)c2c(C)[nH][nH]c2=O)ccc1OC(=O)c1cccc([N+](=O)[O-])c1 | n | n | n | n | n | n | x | x | x | x | x
CCOc1ncccc1C(=O)OCC(=O)c1cc(C)n(Cc2ccco2)c1C | n | n | 71 | n | n | n | 70 | 66 | 87 | 58 | n
CCCCNc1nnc(SCC(=O)c2c(N)n(C3CC3)c(=O)[nH]c2=O)s1 | n | n | n | n | x | n | x | x | x | x | x
CCOC(=O)c1c(C)nc2c(C)cccn12 | n | n | n | n | n | n | x | x | x | x | x
CCC(=NCc1ccccc1)C1=C(O)C(C(=O)OC)C(C)(C)CC1=O (stereo not given) | n | n | n | n | n | n | x | x | x | x | x
COCCn1c(NCc2ccco2)nc2c1c(=O)[nH]c(=O)n2C | n | n | n | n | n | n | x | x | x | x | x
Clc1ccc(-n2nnc(-c3cccnc3Cl)n2)cn1 | n | n | n | n | n | n | x | x | x | x | x
Oc1ccccc1-c1cc(-c2cccc(F)c2)n[nH]1 | 88 | n | 93 | n | n | 88 | 95 | 95 | 100 | 64 | 74
CC(C)CC(NS(=O)(=O)c1cccc(C(=O)O)c1)C(=O)O (stereo not given) | n | n | n | n | n | n | x | x | x | x | x
Oc1ccccc1-c1cc(-c2ccccc2Cl)[nH]n1 | 95 | n | 94 | n | n | 95 | 98 | 99 | 102 | 85 | 95
NS(=O)(=O)c1ccc(CCNC(=O)Nc2ccc(Cl)c(Cl)c2)cc1 | n | n | n | n | n | n | x | x | x | x | x
COc1cc(O)sc1C=Nc1ccc(Cl)cc1 | 91 | n | 95 | n | n | 82 | 85 | 87 | 100 | 84 | 57
c1coc(CNc2nc3ccccc3s2)c1 | n | n | 58 | n | n | n | n | n | 70 | 55 | n
O=C(/C=C/c1ccco1)Nc1scc(-c2ccccc2)c1C(=O)O | 95 | n | 98 | n | n | 97 | 98 | 99 | 102 | 98 | 97
c1c2c(cc3sc(N4CCOCC4)nc13)OCO2 | 89 | n | 60 | n | n | 76 | 85 | 86 | 99 | 95 | 88
SMILES | SENP7 inh | SENP8 block-1 | SENP6 inh | SENP1 FRET inh | HSP90 refold inh | SENP8 block-2 | SENP8 conf | SENP6 confirm | SENP7 conf | Casp3 SENP sel | SENP luc ctr
CCCN(CC1CC1)c1nc(N)c2c(N)nc(OC)cc2c1C#N | n | n | 82 | n | n | 80 | n | n | n | n | n
Cc1ccc(NC2CCCN(C(=O)CSc3ccncc3)C2)cc1C (stereo not given) | n | n | n | n | n | n | x | x | x | x | x
O=C(Nc1cccnc1)c1ccc2ccccc2c1O | 88 | n | 94 | n | n | 85 | 93 | 92 | 100 | 93 | 87
COc1cc2[nH]c(C(=O)Nc3ccc4c(c3)OCCO4)cc2c(OC)c1OC | n | n | n | n | n | n | x | x | x | x | x
O=C(COc1ccc(Cl)cc1Br)NC(=O)NCc1ccccc1 | n | n | n | n | n | n | x | x | x | x | x
O=c1[nH]c2ccc(S(=O)(=O)N3CCN(c4ccc(F)cc4)CC3)cc2o1 | n | n | n | n | n | 55 | n | n | n | n | n
COc1ccc2oc(C(=O)N3CCN(C(c4ccccc4)c4ccccc4)CC3)c(C)c2c1 | n | n | n | n | x | n | x | x | x | x | x
Clc1c(-c2ccccc2)nnn1-c1ccccc1 | 77 | n | 91 | n | n | 76 | 74 | 81 | 96 | 75 | 76
CC(NC(=O)COC(=O)c1ccccc1SCC(=O)N1CCCC1)c1ccccc1 (stereo not given) | n | n | n | n | x | n | x | x | x | x | x
O=C(Nc1ccc2c(c1)C(=O)NC2=O)c1ccc(Cl)s1 | n | n | n | n | n | n | x | x | x | x | x
COc1ccc(NC(=O)c2cccs2)cc1 | n | n | 60 | n | n | n | n | n | 74 | 79 | 62
COc1ccc(O)c(C(=O)c2cnn(-c3ccccc3)c2)c1 | n | n | n | n | n | n | x | x | x | x | x
CCOC(=O)C1CCN(C(=O)c2sc3nc(-c4ccc(F)cc4)cn3c2C)CC1 | n | n | n | n | n | n | x | x | x | x | x
CCS(=O)(=O)Nc1ccc(-c2nc3cccnc3s2)cc1 | 53 | n | 73 | n | 36 | 64 | 75 | 73 | 94 | 86 | 78
CCCOc1ccc(C(=O)Nc2ccc3c(c2)OCCO3)cc1 | 76 | n | 64 | n | n | 73 | n | n | 93 | 74 | n
CCOC(=O)Cc1csc(NC(=O)CC(C)(C)C)n1 | n | n | n | n | n | n | x | x | x | x | x
O=[N+]([O-])c1ccc(-c2cn(-c3ccc(Cl)cc3)cn2)cc1 | x | n | x | n | x | x | x | x | x | x | x
CC(=O)NC(c1ccc(F)c(F)c1)c1nc(-c2cc3ccccc3o2)cs1 (stereo not given) | x | n | x | n | x | x | x | x | x | x | x
CCOc1ccc(N=C(C)C2=C(O)c3ccccc3C2=O)cc1 | 84 | n | 85 | n | n | 78 | n | n | n | n | n
